Experimental data from PMC3361572 (Chemistry & biology, 2012).

Columns and labels:
[1] = no reference given; cited from earlier work
[2] = target: T1, MAGL (Rattus norvegicus, UniProt Q8R431); test: competitive ABPP, rat brain membrane proteome; type: biochemical; conditions: read-out: IC50 (95% CI), rat MAGL; competitive ABPP, rat brain membrane proteome
T1 sequence (Q8R431 1-303): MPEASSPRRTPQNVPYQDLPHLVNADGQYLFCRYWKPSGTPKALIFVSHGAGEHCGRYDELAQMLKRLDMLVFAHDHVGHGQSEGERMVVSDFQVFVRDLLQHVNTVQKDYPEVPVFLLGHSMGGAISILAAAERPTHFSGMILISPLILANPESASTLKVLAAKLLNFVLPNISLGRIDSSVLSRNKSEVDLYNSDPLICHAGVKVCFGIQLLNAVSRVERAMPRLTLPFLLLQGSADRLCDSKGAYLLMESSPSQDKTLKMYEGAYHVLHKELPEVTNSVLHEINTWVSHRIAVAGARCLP
Summary of the method: (§1)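 Brain (mouse or rat) or mouse lung proteomes were preincubated with the test compound, then treated with the serine hydrolase probe FP-Rh. Samples were separated by SDS-PAGE and read by in-gel fluorescence scanning. Inhibition was taken as reduced FP-Rh labelling of MAGL, ABHD6, FAAH or CES bands, and IC50 values were calculated from quantified gel bands. Three independent experiments.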

[3] = target: T2, FAAH (Rattus norvegicus, UniProt P97612); test: competitive ABPP, rat brain membrane proteome; type: biochemical; conditions: read-out: IC50 (95% CI), rat FAAH; competitive ABPP, rat brain membrane proteome
T2 sequence (P97612 1-579): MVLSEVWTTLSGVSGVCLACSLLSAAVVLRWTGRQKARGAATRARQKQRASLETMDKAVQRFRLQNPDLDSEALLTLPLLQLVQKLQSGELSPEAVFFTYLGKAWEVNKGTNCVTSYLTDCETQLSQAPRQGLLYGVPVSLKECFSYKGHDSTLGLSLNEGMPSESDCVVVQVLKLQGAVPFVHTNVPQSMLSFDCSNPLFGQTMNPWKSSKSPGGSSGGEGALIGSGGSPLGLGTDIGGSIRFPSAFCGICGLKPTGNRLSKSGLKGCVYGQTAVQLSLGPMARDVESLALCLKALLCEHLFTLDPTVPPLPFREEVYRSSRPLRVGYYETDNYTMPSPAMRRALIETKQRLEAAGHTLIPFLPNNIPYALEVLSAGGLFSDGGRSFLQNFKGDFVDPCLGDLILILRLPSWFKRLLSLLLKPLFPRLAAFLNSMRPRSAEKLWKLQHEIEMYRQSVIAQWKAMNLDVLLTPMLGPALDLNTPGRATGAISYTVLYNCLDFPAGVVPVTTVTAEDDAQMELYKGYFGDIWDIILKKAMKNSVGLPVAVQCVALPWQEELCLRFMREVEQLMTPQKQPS
Summary of the method: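 Rat brain proteome pre-treated with test compound, then labelled with the serine hydrolase-directed fluorophosphonate-rhodamine (FP-Rh) activity-based probe. Proteins separated by SDS-PAGE and detected by in-gel fluorescence scanning. Inhibition scored as loss of FP-Rh labelling of the FAAH band. IC50 calculated from the gel-based ABPP data.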

[4] = target: T3, hFAAH (Homo sapiens, UniProt O00519); test: competitive ABPP, proteomes of transiently transfected HEK293T cells; type: biochemical; conditions: for IC50: read-out: IC50 (95% CI), human FAAH, competitive ABPP, transfected HEK293T cell proteome
T3 sequence (O00519 1-579): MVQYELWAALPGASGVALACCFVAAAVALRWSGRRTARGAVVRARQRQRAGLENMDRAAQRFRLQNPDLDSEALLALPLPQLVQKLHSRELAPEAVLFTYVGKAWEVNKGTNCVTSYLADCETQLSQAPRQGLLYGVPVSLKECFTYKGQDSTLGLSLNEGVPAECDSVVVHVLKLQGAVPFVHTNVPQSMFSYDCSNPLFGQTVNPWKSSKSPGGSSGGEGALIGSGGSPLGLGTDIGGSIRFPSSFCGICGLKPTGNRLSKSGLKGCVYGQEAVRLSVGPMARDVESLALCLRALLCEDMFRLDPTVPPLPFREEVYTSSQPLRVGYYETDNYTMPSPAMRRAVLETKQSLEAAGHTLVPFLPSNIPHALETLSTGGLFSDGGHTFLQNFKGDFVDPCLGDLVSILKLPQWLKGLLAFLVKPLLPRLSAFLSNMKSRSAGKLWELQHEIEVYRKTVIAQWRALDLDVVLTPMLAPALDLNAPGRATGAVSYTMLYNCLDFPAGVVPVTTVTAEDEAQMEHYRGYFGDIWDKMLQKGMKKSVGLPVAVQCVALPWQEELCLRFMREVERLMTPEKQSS

[5] = target: T4, FAAH (Mus musculus, UniProt O08914); test: competitive ABPP of brain from inhibitor-treated mice; type: in vivo
T4 sequence (O08914 1-579): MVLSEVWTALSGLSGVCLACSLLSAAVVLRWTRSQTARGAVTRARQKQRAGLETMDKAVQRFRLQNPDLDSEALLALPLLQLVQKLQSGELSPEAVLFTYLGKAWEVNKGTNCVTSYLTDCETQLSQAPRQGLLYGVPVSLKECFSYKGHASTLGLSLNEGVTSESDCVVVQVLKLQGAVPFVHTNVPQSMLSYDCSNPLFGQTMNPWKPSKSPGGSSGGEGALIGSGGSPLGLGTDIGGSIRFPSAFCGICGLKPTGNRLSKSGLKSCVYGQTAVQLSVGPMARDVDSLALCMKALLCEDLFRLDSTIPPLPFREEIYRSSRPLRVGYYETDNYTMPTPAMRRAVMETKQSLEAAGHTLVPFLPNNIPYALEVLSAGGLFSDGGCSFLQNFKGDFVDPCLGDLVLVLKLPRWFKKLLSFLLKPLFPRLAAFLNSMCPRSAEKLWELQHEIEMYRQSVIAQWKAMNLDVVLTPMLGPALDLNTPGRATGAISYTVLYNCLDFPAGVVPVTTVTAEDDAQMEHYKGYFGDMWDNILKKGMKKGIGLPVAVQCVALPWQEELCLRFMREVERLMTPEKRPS

[6] = system: brain 2-AG, AA, AEA, PEA, OEA; test: brain lipid profile of inhibitor-treated mice; type: in vivo, mouse; conditions: 40 mg kg^−1 p.o., six days
[7] = system: carboxylesterase (CES) enzymes; test: gel-based ABPP of liver, lung and spleen from inhibitor-treated mice; type: in vivo, mouse
[8] = previously noted by the authors, no reference given; cited from earlier work
[9] = target: T5, MAGL (Mus musculus, UniProt O35678); test: competitive ABPP, mouse brain membrane proteome; type: biochemical; conditions: mouse brain proteome, competitive ABPP
T5 sequence (O35678 1-303): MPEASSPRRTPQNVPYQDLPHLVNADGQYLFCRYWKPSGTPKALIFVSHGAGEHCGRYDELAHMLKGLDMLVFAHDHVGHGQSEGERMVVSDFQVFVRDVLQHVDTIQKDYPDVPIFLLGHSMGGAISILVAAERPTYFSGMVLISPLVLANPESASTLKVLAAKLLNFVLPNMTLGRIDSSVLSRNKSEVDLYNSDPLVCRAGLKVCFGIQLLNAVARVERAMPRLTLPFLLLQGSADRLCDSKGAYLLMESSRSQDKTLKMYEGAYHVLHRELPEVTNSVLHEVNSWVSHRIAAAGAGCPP

[10] = target: T4, FAAH; test: competitive ABPP, mouse brain membrane proteome; type: biochemical
Summary of the method: as §1

[11] = target: T6, hMAGL (Homo sapiens, UniProt Q99685); test: competitive ABPP, proteomes of transiently transfected HEK293T cells; type: biochemical; conditions: read-out: IC50 (95% CI), human MAGL, transfected HEK293T cell proteome
T6 sequence (Q99685 1-303): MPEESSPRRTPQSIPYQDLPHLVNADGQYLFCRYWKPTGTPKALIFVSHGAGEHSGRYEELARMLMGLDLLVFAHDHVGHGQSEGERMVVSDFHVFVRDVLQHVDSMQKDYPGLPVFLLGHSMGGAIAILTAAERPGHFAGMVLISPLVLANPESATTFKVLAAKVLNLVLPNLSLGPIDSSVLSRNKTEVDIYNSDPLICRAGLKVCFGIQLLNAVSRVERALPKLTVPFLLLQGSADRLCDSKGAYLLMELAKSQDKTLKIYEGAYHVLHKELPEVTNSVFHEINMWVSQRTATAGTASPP

[12] = system: other rat brain serine hydrolases; test: competitive ABPP, rat brain proteome, other serine hydrolases; type: biochemical
Summary of the method: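 Rat brain proteome was preincubated with test compound, then labelled with the serine hydrolase-directed probe FP-rhodamine. Proteins were separated by SDS-PAGE and scanned by in-gel fluorescence. Inhibition of individual serine hydrolases was scored as reduced probe labelling.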

| Structure (SMILES) | pKa [1] | IC50 [2] | IC50 [3] | cross-reactivity with hFAAH (competitive ABPP) ([4]; lysates of HEK293T cells transfected with hFAAH) | IC50 [4] | brain FAAH inhibition, chronic dosing ([5]; 40 mg kg^−1 p.o., six days) | inhibition of brain FAAH ([5]; highest dose tested 40 mg kg^−1 p.o., 4 h) | brain 2-AG and NAE levels, chronic dosing [6] | CES inhibition in peripheral tissues, chronic dosing ([7]; 40 mg kg^−1 p.o., six days) | reactivity with CESs in liver, lung and spleen ([7]; 1–40 mg kg^−1 p.o., 4 h) | solubility in dosing vehicle [8] | potency for MAGL relative to FAAH [9] | FAAH reactivity ([10]; competitive ABPP, up to 10 μM) | IC50 [11] | additional off-target reactivity with other rat brain serine hydrolases [12] | FAAH inhibition / cross-reactivity (gel-based ABPP) ([10]; mouse brain proteome, concentration range tested 0.001–50 μM) |
| --- | --- | --- | --- | --- | --- | --- | --- | --- | --- | --- | --- | --- | --- | --- | --- | --- |
| OC(C(F)(F)F)C(F)(F)F [hexafluoroisopropanol] | ~ 9.3 |  |  |  |  |  |  |  |  |  |  |  |  |  |  |  |
| O=C(Oc1ccc([N+](=O)[O-])cc1)N1CCC(C(O)(c2ccc3c(c2)OCO3)c2ccc3c(c2)OCO3)CC1 [JZL184, reference compound] |  | 0.262 µM | 3.57 µM | no detectable cross-reactivity with FAAH up to 50 μM | > 50 µM | not only inhibited MAGL, but also FAAH | partially inhibit FAAH | increases in both 2-AG and NAEs | several CES enzymes in peripheral tissues | significant reactivity with several CESs | limited solubility |  |  |  |  |  |
| O=C(OC(C(F)(F)F)C(F)(F)F)N1CCN(Cc2cccc(Oc3ccccc3)c2)CC1 [JW642] |  | 0.014 µM | 14 µM |  | 20.6 µM |  |  |  |  |  |  | > 1000 fold | no observable FAAH reactivity up to 10 μM | 0.0037 µM | did not detect any additional off-target reactivity |  |
| CN(Cc1cccc(-c2ccncc2)c1)C(=O)OC(C(F)(F)F)C(F)(F)F [JW618] |  | 0.385 µM | > 50 µM |  | > 50 µM |  |  |  |  |  |  |  |  |  | did not detect any additional off-target reactivity | no detectable crossreactivity with FAAH |
